Experimental data: paper PMC6935887 (Journal of Medicinal Chemistry, 2019)
Values joined by “and” are separate entries in the source; they are usually repeats but may differ in a detail not shown here. Identical values can stand only once.

Experiments:
hCCR5 [1] = target: T1, hCCR5 (Homo sapiens, UniProt P51681); test: CCL3-stimulated [35S]GTPγS binding assay on U2OS-CCR5 membranes; assay type: biochemical; conditions: CCL3 alone, U2OS-CCR5, 25 °C
Method in brief: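 Membranes from Tango U2OS cells stably expressing human CCR5 (10 μg, with 0.25 mg/mL saponin) were preincubated 30 min at 25 °C with 5 μM GDP and increasing CCL3. Then 0.3 nM [35S]GTPγS was added for 90 min at 25 °C. Stopped with ice-cold Tris/MgCl2, then GF/B filtration. Nonlinear regression.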

hCCR5 [2] = target: T1, hCCR5; test: Tango β-arrestin recruitment assay in U2OS-CCR5 cells; assay type: cell-based
Method in brief: (§1)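 Tango bla U2OS cells (human CCR2b or CCR5) were trypsinized and seeded at 10 000 cells/well in FreeStyle medium. Agonist mode: CCL2 or CCL3 for 16 h, 37 °C, 5% CO2. Antagonist mode: 30 min room-temperature preincubation with increasing compound (≤0.5% DMSO final), then 16 h with EC80 CCL2 (5 nM, CCR2) or CCL3 (14 nM, CCR5). LiveBLAzer-FRET B/G substrate 2 h; excitation 400 nm, 460/535 nm emission ratio.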

CCR2 = conditions: read-out: IC50 in CCR2 calcium flux assay; previously reported activity; cited from earlier work
hCCR2 [3] = target: T2, hCCR2 (Homo sapiens, UniProt P41597); test: [3H]-CCR2-RA-[R] displacement binding assay on U2OS-CCR2b membranes; conditions: displacement of ∼6 nM [3H]-CCR2-RA-[R] from U2OS cells stably expressing CCR2, 25 °C
T2 sequence (P41597 1-360 isoform P41597-2): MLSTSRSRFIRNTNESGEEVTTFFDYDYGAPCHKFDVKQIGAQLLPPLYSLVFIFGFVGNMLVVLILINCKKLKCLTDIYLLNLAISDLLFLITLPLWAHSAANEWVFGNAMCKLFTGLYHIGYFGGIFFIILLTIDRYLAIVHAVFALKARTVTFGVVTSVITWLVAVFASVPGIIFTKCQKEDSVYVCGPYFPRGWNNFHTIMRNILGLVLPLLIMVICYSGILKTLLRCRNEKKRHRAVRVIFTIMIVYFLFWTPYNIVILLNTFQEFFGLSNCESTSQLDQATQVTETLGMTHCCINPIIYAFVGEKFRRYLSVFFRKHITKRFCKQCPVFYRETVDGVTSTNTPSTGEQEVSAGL
Method in brief: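 U2OS-CCR2b membranes (15–20 μg protein) were incubated with ~6 nM [3H]-CCR2-RA-[R] and at least 6 competitor concentrations. Buffer: 50 mM Tris-HCl, 5 mM MgCl2, 0.1% CHAPS, pH 7.4. Incubation 2 h at 25 °C. Rapid GF/B filtration, ten washes with ice-cold buffer (0.05% CHAPS), scintillation counting. Mean ± SEM of ≥3 experiments in duplicate.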

hCCR2 [4] = target: T2, hCCR2; test: Tango β-arrestin recruitment assay in U2OS-CCR2 cells; assay type: cell-based; conditions: inhibition of CCL2-induced β-arrestin recruitment in U2OS-CCR2
Method in brief: as §1

T1 sequence (P51681 whole entry): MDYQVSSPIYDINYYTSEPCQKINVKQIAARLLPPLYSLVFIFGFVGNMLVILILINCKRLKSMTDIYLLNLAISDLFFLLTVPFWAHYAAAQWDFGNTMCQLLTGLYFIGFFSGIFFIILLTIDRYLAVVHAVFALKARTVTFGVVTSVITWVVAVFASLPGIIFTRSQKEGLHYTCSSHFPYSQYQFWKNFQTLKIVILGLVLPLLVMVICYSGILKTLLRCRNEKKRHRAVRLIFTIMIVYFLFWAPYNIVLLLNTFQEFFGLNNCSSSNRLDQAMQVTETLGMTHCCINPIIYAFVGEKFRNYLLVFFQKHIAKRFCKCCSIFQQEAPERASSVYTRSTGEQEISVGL

Compound	EC50 (hCCR5 [1])	Emax ± SEM (%) (hCCR5 [1])	pEC50 ± SEM (hCCR5 [1])	pEC50 of β-arrestin recruitment (hCCR5 [2]; agonist, U2OS-CCR5)	pEC80 of β-arrestin recruitment (hCCR5 [2]; agonist, U2OS-CCR5)	EC50 (hCCR5 [2]; read-out: EC50 of β-arrestin recruitment, agonist, U2OS-CCR5)	IC50 (CCR2)	pKi ± SEM (hCCR2 [3])	Hill slope (nH) (hCCR2 [4])	Hill slope (nH) (hCCR5 [2]; inhibition of CCL3-induced β-arrestin recruitment in U2OS-CCR5)
CCL3: human recombinant chemokine, endogenous agonist of CCR5	4 nM	108 ± 2%	8.42 ± 0.06	8.3 ± 0.08	7.9 ± 0.08	6 nM	–	–	–	–
O=c1c(Cc2cccc(Cl)c2)c(C2CC2)[nH]c2ncnn12 [Compound 6, 6-(3-Chlorobenzyl)-5-cyclopropyl[1,2,4]triazolo[1,5-a]pyrimidin-7(4H)-one]	–	–	–	–	–	–	~20 nM	8.76 ± 0.01	–	–
Nc1nc2[nH]c(C3CC3)c(Cc3cccc(Cl)c3)c(=O)n2n1 [Compound 8, 2-Amino-6-(3-chlorobenzyl)-5-cyclopropyl[1,2,4]triazolo[1,5-a]pyrimidin-7(4H)-one]	–	–	–	–	–	–	16 nM and ~20 nM	8.90 ± 0.04	−2.7	−2.2 ± 0.3
